Measurements reported in ChEMBL document CHEMBL1121475, “Inhibitors of indoleethylamine N-methyltransferase. Derivatives of 3-methyl-2-thiazolidinimine. In vitro, in vivo, and metabolic studies” (J Med Chem, 1980).
Values joined by “and” are separate entries in the source; they are usually repeats but may differ in a detail not shown here. Equal entries are not always repeated.

Tests used:
Type in all cases: ADME, organism-based
Oryctolagus cuniculus [1] = test: 100 mg/kg of [14C]- radiolabeled compound was orally (gavage) injected in rabbit, and radioactivity content in feces was estimated; details: in vivo, po
Method in brief: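 Rabbit given 100 mg/kg [14C]-labelled drug by gavage, 204.6 dpm/μg, in water/0.1 N HCl at 6.66 mg/mL. Rabbit 1 was killed at 2 h and liver, lung, kidney and blood taken; tissue values are μg equivalents/g and tissue:plasma ratio. Rabbit 3 was kept for urine (0-24, 24-48, 48-72 h) and feces (0-48 h), expressed as % of dose.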

Oryctolagus cuniculus [2] = test: Evaluation of formation of 3-Methyl-thiazolidin-2-ylideneamine from the radiolabeled compound, orally administered, from rabbit 4 urine was analyzed at 0-2 hr by Gas-liquid chromatographic analysis; details: in vivo, po, in the assay text read “0-24 hr” for “0-2 hr”
Method in brief: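 Rabbits 3 (single 100 mg/kg) and 4 (two 100 mg/kg doses 2 h apart) were gavaged with [14C]-labelled parent amide (204.6 dpm/μg). They were not killed; urine was collected 0-24 h. The metabolite was quantified by GLC of trimethylsilylated extracts against an internal-standard peak-height-ratio curve. Results are given as % of urinary radioactivity or % of administered dose, mean of two determinations.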

Oryctolagus cuniculus [3] = test: 200 mg/kg of [14C]- radiolabeled compound was intravenously (gavage) injected in rabbit4, and radioactivity content in feces was estimated at 0-48 hr; details: rabbit, in vivo, po, in the assay text read “orally (gavage) administered” for “intravenously (gavage) injected”
Method in brief: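 Rabbit given two 100 mg/kg gavage doses of [14C]-labelled drug, 2 h apart, 204.6 dpm/μg, 6.66 mg/mL in water/0.1 N HCl. Rabbit 2 was killed 2 h after the last dose and liver, lung, kidney and plasma taken (μg equivalents/g; tissue:plasma ratio). Rabbit 4 gave urine over 0-4, 0-24, 24-48 and 48-72 h and feces over 0-48 h, as % of dose.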

## CN1CCS/C1=N\C(=O)CCC(=O)/N=C1/SCCN1C
Oryctolagus cuniculus [1]
  Administered dose: 9% and 1%
Oryctolagus cuniculus [2]
  Radioactivity: 48.7%
Oryctolagus cuniculus [3]
  Administered dose: 6%
